This is a sample that favours compounds with a hit; in the whole collection about 2.5% have one here.
VIM-2 inh – inhibitors of Pseudomonas aeruginosa VIM-2 metallo-beta-lactamase | purified VIM-2, nitrocefin hydrolysis, epi-absorbance fluorescence | inhibition, % at 5.6 µM | 290,000 tested, 0.89% active | AID 1527;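 active = inhibition above the mean of all tested compounds plus 3 SD, cutoff set per screening run, cut at about 7.5% in these data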;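 note: red hydrolysis product quenches plate fluorescence so inhibitors raise well fluorescence; 0% = enzyme with DMSO and 100% = DMSO without enzyme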
m5-HT2A agonist – mouse HTR2A agonism via beta-arrestin recruitment | CHO-K1 mHTR2A beta-arrestin complementation, luminescence; percent of 30 µM serotonin response | activation, % at 7.6 µM | AID 624169 | 360,000 tested, 0.66% active;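 active = activation above a run cutoff, the mean activation of all tested compounds plus 3 SD, cut at about 14% in these data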;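 note: 0% = plate median of compound wells and 100% = 30 µM serotonin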
Target sequence (P35363 whole entry, looked up): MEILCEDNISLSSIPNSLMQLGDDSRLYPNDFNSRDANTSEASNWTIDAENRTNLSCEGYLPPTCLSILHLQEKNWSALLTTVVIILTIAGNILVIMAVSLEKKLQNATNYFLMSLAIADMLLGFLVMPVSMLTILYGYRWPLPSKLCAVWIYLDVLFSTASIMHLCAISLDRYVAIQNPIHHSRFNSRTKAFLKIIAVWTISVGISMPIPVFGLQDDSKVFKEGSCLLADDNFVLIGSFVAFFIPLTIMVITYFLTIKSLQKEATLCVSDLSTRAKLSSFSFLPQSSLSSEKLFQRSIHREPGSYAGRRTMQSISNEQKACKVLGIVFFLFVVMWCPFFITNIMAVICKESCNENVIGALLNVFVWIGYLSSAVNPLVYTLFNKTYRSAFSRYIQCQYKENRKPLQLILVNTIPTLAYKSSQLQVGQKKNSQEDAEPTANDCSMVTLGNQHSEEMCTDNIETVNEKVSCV
dFosB activator – activators of mouse delta FosB homodimer | P13346 | purified delta FosB, TAMRA-CDK5 oligo fluorescence polarization; percent of positive-control signal above neutral wells | AID 493131 | activation, % at 25 µM | 340,000 tested, 0.99% active;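 active = mean activation above about 17%, with every replicate also reaching it, limit read from the data, passing the limit was not always enough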
IMP-1 inhibitor – blocks Pseudomonas aeruginosa IMP-1 metallo-beta-lactamase | purified IMP-1, nitrocefin hydrolysis, epi-absorbance fluorescence | inhibition, % at 5.6 µM | 290,000 tested, 0.45% active;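 active = inhibition above the mean plus 3 SD of all compounds in the same screening run, cut at about 4.5% in these data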;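 note: 0% = IMP-1 with DMSO and 100% = DMSO wells lacking enzyme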
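System: purified recombinant IMP-1 beta-lactamase. Medium: Zinc- and detergent-supplemented HEPES buffer, pH 7.1. Compound: one 5.6 µM dose […]. Schedule: 15 min preincubation plus 25 min reaction at 25 °C. Technique: Epi-absorbance fluorescence, 480 nm excitation, 530 nm emission.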
OPRM1 ag – OPRM1 agonism in mouse HTR2A counterscreen | shares compounds with m5-HT2A agonist | U2OS OPRM1 beta-arrestin PathHunter, luminescence; DMSO 0%, DAMGO 9.3 µM 100% | activation, % at 9.3 µM | 2,300 tested, 5.3% active | AID 624380;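 active = mean activation above the mean of DMSO-only wells plus 3 SD, cut at about 0.5% in these data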
m5-HT2A ag conf – mouse HTR2A agonism confirmed. 2,300 tested, 19% active. shares compounds with m5-HT2A agonist. CHO-K1 PathHunter beta-arrestin recruitment, luminescence; DMSO 0%, 30 µM serotonin 100%. activation, % at 7.6 µM. AID 624381;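 active = mean activation across triplicates above the hit threshold derived in the original primary screen, cut at about 15% in these data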
Numbers without * were called inactive; x = not tested or not shown.

SMILES	VIM-2 inh	m5-HT2A agonist	dFosB activator	IMP-1 inhibitor	OPRM1 ag	m5-HT2A ag conf
CCCCCC1C(=O)C[C@@H]2CCN3C(=O)CCC[C@H]1[C@H]23 (stereo partly drawn)	x	17*	-9	x	-1	-3
O=C(Nc1ccc(F)cc1)c1cccc(N2C(=O)C3C4CCC(C4)C3C2=O)c1 (stereo not drawn)	-3	1	1	-2	x	x
C[C@H]1CN([C@@H](C)CO)C(=O)CCCn2cc(nn2)CO[C@@H]1CN(C)C(=O)c1ccncc1	x	7	x	x	x	x
COc1ccc([C@H]2CC(=O)C=C(c3cccc4c3Oc3ccccc3S4)C2)cc1	x	-6	-1	x	x	x
N#CCc1ccc(-c2cccc3nccn23)cc1	x	0	x	x	x	x
CC(=O)N1CCc2cc(C(=O)CN3CCN(c4ccccn4)CC3)ccc21	-1	18*	-6	-4	-1	117*
Cc1csc2c(N3CCN(C(=S)Nc4ccc(C(F)(F)F)cc4)CC3)ncnc12	0	32*	5	-1	-1	8
Cc1ccc(-c2cccc(-c3cc(=O)oc4ccc(C(C)(C)C)cc34)c2)cc1	x	-2	4	x	x	x
Cc1cc(C)c2cc(N)c(Cl)nc2n1	x	-1	x	x	x	x
CCCN(C(=O)c1cc(Cl)nc2ccccc12)c1c(N)n(Cc2ccccc2)c(=O)[nH]c1=O	x	6	-3	x	x	x
CC(C)Cn1c(=O)c2ccccc2n2c(CCC(=O)NC3CCN(Cc4ccccc4)CC3)nnc12	1	19*	-12	-6	-1	6
Cc1c(NC(=O)CN2C(=O)c3ccc([N+](=O)[O-])cc3C2=O)c(=O)n(-c2ccccc2)n1C	-3	17*	-4	-2	-1	-3
CCCc1cc(NCCCN2CCOCC2)n2c(nc3ccccc32)c1C#N	8.0*	32*	-1	0	0	0
Cc1cccc(C)c1NC(=O)N1CCN(c2nc3ccccc3s2)CC1	-2	39*	0	-2	0	0
CC(Sc1ccc(Cl)cc1)C(=O)N(C)CC(=O)Nc1ccc(N2CCOCC2)cc1 (stereo not drawn)	x	18*	-8	x	0	8
Cc1ccc(CSc2cc(C)[nH]c(=O)n2)cc1	-1	1	-10	-4	x	x
Cc1cccc(C(C)C)c1NC(=O)COC(=O)CN1C(=O)C2CC=CCC2C1=O (stereo not drawn)	x	20*	-8	x	0	6
Cc1ccccc1NC(=S)NC(NC(=O)c1ccco1)C(Cl)(Cl)Cl (stereo not drawn)	-4	17*	-8	-3	-1	-6
CC(=O)C1=C(O)C(=O)OC1c1ccc(Cl)cc1 (stereo not drawn)	-3	16*	-4	-2	0	0
CCCCCCn1c(SCC(=O)Nc2cc(C)on2)nc2ccccc2c1=O	-2	3	13	-1	x	x
CCN(CC)CC(O)CNc1ccnc2c(Cl)ccc(Cl)c12 (stereo not drawn)	x	1	3	x	x	x
COc1cc(S(=O)(=O)NCC2CCCO2)c(OC)cc1Cl (stereo not drawn)	-4	5	-9	-4	x	x
COc1ccc(N/N=C(\C=N\O)C(=O)c2ccc(OC)cc2)cc1	-5	-2	-8	0	x	x
Cc1ccc(OCC(=O)OC(C)C(=O)NC2CCCCC2C)cc1C (stereo not drawn)	x	-3	-4	x	x	x
CC(c1n[nH]c(=S)n1-c1ccc(Cl)cc1)N(C)C (stereo not drawn)	3	-1	-4	-3	x	x
SMILES	VIM-2 inh	m5-HT2A agonist	dFosB activator	IMP-1 inhibitor	OPRM1 ag	m5-HT2A ag conf
O=C(Cn1cnc2ccccc2c1=O)N1CCN(Cc2ccc3c(c2)OCO3)CC1	0	15*	1	-4	-1	47*
C=C1CC2C3CC[C@@]4(OCOC45COCO5)[C@@]3(C)C(O)CC2[C@@]2(C)CCC(=O)C=C12 (stereo partly drawn)	7	15*	-6	-1	-1	-1
COc1ccccc1C1(CC(=O)N2CCCCC2)CCOC(C(C)C)C1 (stereo not drawn)	-3	1	-2	-2	x	x
CCOc1ccc(NC(=S)N2c3ccccc3CC2C)cc1 (stereo not drawn)	-2	16*	-11	-3	0	-1
COc1cccc(NC(=S)NC(=O)/C=C/c2ccco2)c1	-2	0	-9	-2	x	x
CCC(=O)c1ccc(OCC(=O)OCC(=O)N2c3ccccc3CC2C)cc1 (stereo not drawn)	x	1	8	x	x	x
CCOC(=O)C1(C)CCCCCN1C(=O)c1ccc(OC)cc1 (stereo not drawn)	x	16*	x	x	-1	-4
CC(=O)NCC1(c2ccccc2)CCN(CC2COc3ccccc3O2)CC1 (stereo not drawn)	x	20*	x	x	0	44*
O=C1N=c2ccccc2=C1c1sc(Nc2cccc(O)c2)nc1O	-3	-4	-7	-6	x	x
O=C(CSc1ccc2ccccc2c1)NCCc1ccc(O)c(O)c1	-2	31*	-11	-3	0	101*
CCOc1c(C)cc(S(=O)(=O)NCc2ccccn2)c(C)c1C	0	-1	-3	0	x	x
COc1ccc(NC(=O)Cc2nc3ccccc3[nH]2)cc1	4	85*	6	-2	0	-2
CC(NC(=O)Nc1ccccc1C(F)(F)F)C1CCCO1 (stereo not drawn)	-3	26*	5	-1	0	3
COc1ccccc1/C=C/C(=O)NC(=S)Nc1ccccn1	0	2	-17	-3	x	x
COc1ccc(N(CC(=O)NC2CCCCC2)C(=O)c2ccc(C)s2)c(OC)c1	-3	2	-7	-3	x	x
COC(=O)c1ccccc1NC(=O)N1CCN(S(=O)(=O)c2ccc(Cl)cc2)CC1	-5	17*	11	-1	-1	-3
Cc1ccc(S(=O)(=O)NC(CC(=O)N2CCOCC2)c2ccco2)cc1 (stereo not drawn)	-3	43*	9	-2	-1	0
Cc1oc(-c2ccc(Cl)cc2)nc1CS(=O)CC(=O)NCCCN1CCCC(C)C1 (stereo not drawn)	3	17*	1	-1	0	-2
COc1ccc(NC(=O)CSc2nc3ccccc3nc2N2CCOCC2)c(OC)c1	-1	16*	-13	-1	-1	-5
CN(C)CCNc1ncnc2c1ncn2[C@H]1CN(Cc2cccs2)C[C@@H](CO)O1	x	0	x	x	x	x
O=C(Cc1c(F)c(F)c(F)c(F)c1F)Nc1nc(-c2ccccc2)cs1	-2	-6	-2	-4	x	x
COc1ccc(NC(=S)N(CCc2c(C)[nH]c3ccc(C)cc23)Cc2ccco2)cc1	-1	23*	-6	0	0	-3
Cc1ccc(NC(=O)c2cc(C)nc3ccccc23)cc1	1	-8	-3	-4	x	x
